Our source for the GI50 and IC50 values is ChEMBL document CHEMBL2069249, “Saquayamycins G-K, cytotoxic angucyclines from Streptomyces sp. Including two analogues bearing the aminosugar rednose” (J Nat Prod, 2012).

For one test, the system named is PC-3. Kind of test: Growth inhibition of human PC3 cells incubated for 48 hrs by resazurin dye reduction based fluorimetric assay. It counts as functional. Conditions: PC-3, 48 h. Summed up: (§1)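 Cells seeded at 5 × 10^3 per well in full growth medium, adhered overnight, then medium replaced with fresh medium containing serial compound concentrations or DMSO control; 48 h at 37 °C. Resazurin added, 3 h at 37 °C; fluorescence ex 560/em 590 nm, time-zero reading subtracted. GI50 by nonlinear sigmoidal dose-response fit; landomycin A positive control; four replicates.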
In general terms: Alamar Blue is a resazurin reagent that responds to reducing activity.

A further test has as its system NCI-H460. Kind of test: Growth inhibition of human NCI-H460 cells incubated for 48 hrs by resazurin dye reduction based fluorimetric assay. The format is functional. Conditions: NCI-H460, 48 h. Summed up:
as §1

A short description of test [1]: Inhibition of bovine brain FPTase. Set-up: species or system Bos taurus.
For test [2], the target named is Nitric oxide synthase, inducible (Homo sapiens, UniProt P35228). Kind of test: Inhibition of iNOS.

The term GI50 denotes the concentration that inhibits growth by half. As usually defined, the IC50 is the concentration at which inhibition is half-maximal. High values mean weaker potency in that assay, low ones greater potency in that assay.

SMILES strings stand for the structures.

Sequence of Nitric oxide synthase, inducible (P35228 whole entry): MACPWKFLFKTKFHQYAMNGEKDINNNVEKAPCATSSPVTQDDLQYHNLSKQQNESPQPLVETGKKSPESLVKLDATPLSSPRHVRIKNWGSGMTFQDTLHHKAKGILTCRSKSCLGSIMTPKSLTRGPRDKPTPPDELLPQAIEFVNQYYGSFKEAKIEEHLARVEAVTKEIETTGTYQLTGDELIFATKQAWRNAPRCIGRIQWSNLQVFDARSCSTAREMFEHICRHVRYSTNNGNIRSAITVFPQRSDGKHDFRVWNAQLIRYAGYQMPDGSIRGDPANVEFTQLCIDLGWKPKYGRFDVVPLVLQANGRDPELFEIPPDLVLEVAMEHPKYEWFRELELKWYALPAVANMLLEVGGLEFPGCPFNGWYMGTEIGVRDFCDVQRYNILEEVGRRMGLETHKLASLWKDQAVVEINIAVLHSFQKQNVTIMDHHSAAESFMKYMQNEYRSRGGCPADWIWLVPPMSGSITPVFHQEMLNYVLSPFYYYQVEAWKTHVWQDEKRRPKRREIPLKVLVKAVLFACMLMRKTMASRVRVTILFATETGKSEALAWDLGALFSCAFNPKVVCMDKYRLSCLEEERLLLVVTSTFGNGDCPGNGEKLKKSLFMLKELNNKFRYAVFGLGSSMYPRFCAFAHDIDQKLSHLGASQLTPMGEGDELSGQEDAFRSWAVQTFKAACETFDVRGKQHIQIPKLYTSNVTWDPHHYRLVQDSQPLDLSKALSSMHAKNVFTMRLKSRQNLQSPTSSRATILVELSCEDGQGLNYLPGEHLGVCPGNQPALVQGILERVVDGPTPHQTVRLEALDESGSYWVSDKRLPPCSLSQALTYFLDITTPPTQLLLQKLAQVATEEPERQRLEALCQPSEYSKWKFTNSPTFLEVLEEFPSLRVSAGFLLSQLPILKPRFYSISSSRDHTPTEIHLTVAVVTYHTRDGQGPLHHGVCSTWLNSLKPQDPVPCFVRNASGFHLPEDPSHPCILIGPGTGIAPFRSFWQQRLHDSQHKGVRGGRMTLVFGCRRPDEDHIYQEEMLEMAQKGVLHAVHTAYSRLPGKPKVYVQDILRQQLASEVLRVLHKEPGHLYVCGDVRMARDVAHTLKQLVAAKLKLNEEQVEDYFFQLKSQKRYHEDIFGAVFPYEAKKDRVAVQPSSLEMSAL

As to `C[C@@H]1O[C@@H](O[C@H]2CC[C@H](O[C@@]3(C)CC(=O)[C@]4(O)C5=C(C=C[C@]4(O)C3)C(=O)c3c(ccc([C@H]4C[C@H]6O[C@H]7CC(=O)[C@H](C)O[C@H]7O[C@@H]6[C@@H](C)O4)c3O)C5=O)O[C@H]2C)C=CC1=O` [SAQUAYAMYCIN B], the concentration for 50% growth inhibition (GI50) with PC-3 turned out to be 74.5 nM; in the test with NCI-H460 it was 3930 nM. Taken in the same sequence, the figures for `C[C@@H]1O[C@@H](O[C@H]2CC[C@H](O[C@@]3(C)CC(=O)[C@]4(O)C5=C(C=C[C@]4(O)C3)C(=O)c3c(ccc([C@H]4C[C@@H](O)[C@H](O[C@H]6CC[C@H](O)[C@H](C)O6)[C@@H](C)O4)c3O)C5=O)O[C@H]2C)C=CC1=O` [SAQUAYAMYCIN K] were 148 nM and 7280 nM.

Regarding `C[C@@H]1O[C@@H](O[C@H]2CC[C@H](O[C@@]3(C)CC(=O)[C@]4(O)C5=C(C=C[C@]4(O)C3)C(=O)c3c(ccc([C@H]4C[C@@H](O)[C@H](O[C@H]6CCC(=O)[C@H](C)O6)[C@@H](C)O4)c3O)C5=O)O[C@H]2C)C=CC1=O` [SAQUAYAMYCINS F], the half-maximal inhibitory concentration (IC50) in test [1] turned out to be 2000 nM. With `Cc1cc(O)c2c(c1)C[C@@H](O)C1=C2C(=O)c2c(O)ccc(O[C@H]3C[C@@H](O)[C@H](O[C@H]4C[C@@H](O[C@H]5CC[C@H](O[C@H]6C[C@@H](O)[C@H](O[C@H]7C[C@@H](O[C@H]8CC[C@H](O)[C@H](C)O8)[C@H](O)[C@@H](C)O7)[C@@H](C)O6)[C@H](C)O5)[C@H](O)[C@@H](C)O4)[C@@H](C)O3)c2C1=O` [LANDOMYCIN A], the GI50 is 550 nM in the test with PC-3 and 4110 nM in the test on NCI-H460. In test [2], `C[C@@H]1O[C@@H](O[C@H]2CC[C@H](O[C@H]3[C@H](O)C[C@H](c4ccc5c(c4O)C(=O)C4=C(C5=O)[C@@]5(O)C(=O)C[C@](C)(O)C[C@@]5(O)C=C4)O[C@@H]3C)O[C@H]2C)C=CC1=O` registered a half-maximal inhibitory concentration (IC50) of 43500 nM.

For `C[C@@H]1O[C@H]2O[C@@H]3[C@@H](C)O[C@@H](c4ccc5c(c4O)C(=O)C4=C(C5=O)[C@@]5(O)C(=O)C[C@](C)(O[C@H]6CC[C@H](O[C@H]7CC[C@H](O)[C@H](C)O7)[C@H](C)O6)C[C@@]5(O)C=C4)C[C@H]3O[C@H]2CC1=O` [SAQUAYAMYCIN J], the 50% growth inhibitory concentration (GI50) in the test on PC-3 came out at 179 nM; in the test on NCI-H460, 5690 nM. The like results for `C[C@@H]1O[C@H]2O[C@@H]3[C@@H](C)O[C@@H](c4ccc5c(c4O)C(=O)C4=C(C5=O)[C@@]5(O)C(=O)C[C@](C)(O)C[C@@]5(O)C=C4)C[C@H]3O[C@H]2CC1=O` [SAQUAYAMYCIN B1] were, in that order, 1760 nM and 13200 nM. The like results for `C[C@@H]1O[C@@H](O[C@H]2CC[C@H](O[C@@]3(C)CC(=O)[C@]4(O)C5=C(C=C[C@]4(O)C3)C(=O)c3c(ccc([C@H]4C[C@@H](O)[C@H](O)[C@@H](C)O4)c3O)C5=O)O[C@H]2C)C=CC1=O` (relative stereo) [SAQUAYAMYCIN G] were, in that order, 554 nM and 6720 nM. The like results for `C[C@@H]1O[C@@H](O[C@H]2CC[C@H](O[C@@]3(C)CC(=O)[C@]4(O)C5=C(C=C[C@]4(O)C3)C(=O)c3c(ccc([C@H]4C[C@H]6O[C@H]7CC(=O)[C@H](C)O[C@H]7O[C@@H]6[C@@H](C)O4)c3O)C5=O)O[C@H]2C)C(N)=CC1=O` [SAQUAYAMYCIN H] were, in that order, 790 nM and 3300 nM.

For `C[C@@H]1O[C@@H](O[C@H]2CC[C@H](O[C@@]3(C)CC(=O)[C@]4(O)C5=C(C=C[C@]4(O)C3)C(=O)c3c(ccc([C@H]4C[C@@H](O)[C@H](O[C@@H]6O[C@@H](C)C(=O)C=C6N)[C@@H](C)O4)c3O)C5=O)O[C@H]2C)C=CC1=O` (relative stereo) [SAQUAYAMYCIN I], the figures for the GI50 with PC-3 and in the test on NCI-H460 were 915 nM and 7940 nM, respectively. In turn, `C[C@@H]1O[C@@H](O[C@H]2[C@H](O)C[C@H](c3ccc4c(c3O)C(=O)C3=C(C4=O)[C@@]4(O)C(=O)C[C@](C)(O[C@H]5CC[C@H](O[C@H]6CCC(=O)[C@H](C)O6)[C@H](C)O5)C[C@@]4(O)C=C3)O[C@@H]2C)C=CC1=O` [SAQUAYAMYCINS E] came in with an IC50 in test [1] of 1800 nM. Compound `C[C@@H]1O[C@@H](O[C@H]2[C@H](O)C[C@H](c3ccc4c(c3O)C(=O)C3=C(C4=O)[C@@]4(O)C(=O)C[C@](C)(O)C[C@@]4(O)C=C3)O[C@@H]2C)C=CC1=O` [SAQUAYAMYCINS A1] registered an IC50 in test [2] of 101000 nM. Turning to `C[C@@H]1O[C@@H](O[C@H]2[C@H](O)C[C@H](c3ccc4c(c3O)C(=O)C3=C(C4=O)[C@@]4(O)C(=O)C[C@](C)(O[C@H]5CC[C@H](O[C@H]6C=CC(=O)[C@H](C)O6)[C@H](C)O5)C[C@@]4(O)C=C3)O[C@@H]2C)C=CC1=O` [SAQUAYAMYCINS A], the GI50 in the test on PC-3 amounted to 106 nM; in the test with NCI-H460 it was 6200 nM.
